According to article PMC7551138 (Alzheimer's & Dementia : Translational Research & Clinical …, 2020):

Legend:
healthy elderly subjects = assay: Monitoring of treatment‐emergent adverse events; assay type: in vivo, human; conditions: 16 mg oral, single dose; within 24 hours after administration
Procedure, shortened: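 Randomised, double-blind, placebo-controlled trial in healthy subjects aged ≥65 (n=48; 12 active:4 placebo per cohort, placebos pooled). Intranasal test compound 5.5, 11 or 22 mg or 0.9% NaCl b.i.d. for 7 days, 6 h between doses. The 11 mg active subjects later got one open-label oral 16 mg dose of the parent drug. Safety was tracked by TEAEs, nasal examination, vital signs, ECG and safety bloods.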

[1] = 4 mg/kg in mice; cited from earlier work

COc1ccc2c3c1O[C@H]1C[C@@H](O)C=C[C@@]31CCN(C)C2 [galantamine, reference compound]
TEAEs within 24 hours: All gastrointestinal disorders (healthy elderly subjects): 8 (66.7) number of subjects (percentage
TEAEs within 24 hours: Any events (healthy elderly subjects): 10 (83.3) number of subjects (percentage
TEAEs within 24 hours: Diarrhea (healthy elderly subjects): 1 (8.3) number of subjects (percentage
TEAEs within 24 hours: Nausea (healthy elderly subjects): 5 (41.7) number of subjects (percentage
TEAEs within 24 hours: Vomiting (healthy elderly subjects): 5 (41.7) number of subjects (percentage
brain‐to‐blood ratio [1]: 2.1
